In ChEMBL document CHEMBL3739368, “Versixanthones A-F, Cytotoxic Xanthone-Chromanone Dimers from the Marine-Derived Fungus Aspergillus versicolor HDN1009” (J Nat Prod, 2015):
Where a name gives a salt, the structure may show the parent alone. Activity calls are given as the source filed them. The rule behind the calls is not given here.

How the values were obtained:
[1] = tested on: NCI-H1975; assay: Cytotoxicity against human NCI-H1975 cells after 72 hrs by MTT assay; type: functional, cell-based; conditions: NCI-H1975, 72 h
[2] = Cytotoxicity against human HO8910 cells after 72 hrs by MTT assay; type: functional, cell-based; conditions: HO-8910, 72 h
[3] = Cytotoxicity against human MGC803 cells after 72 hrs by MTT assay; type: functional, cell-based; conditions: MGC-803, 72 h
[4] = tested on: K562; assay: Cytotoxicity against human K562 cells after 72 hrs by MTT assay; type: functional, cell-based; conditions: K562, 72 h
[5] = tested on: A549; assay: Cytotoxicity against human A549 cells after 72 hrs by MTT assay; type: functional, cell-based; conditions: A549, 72 h
[6] = Cytotoxicity against human HCT116 cells after 72 hrs by MTT assay; type: functional, cell-based; conditions: HCT-116, 72 h
[7] = Chemical stability of the compound in deuterated DMSO by NMR spectroscopic analysis; type: physicochemical
[8] = Cytotoxicity against human HL60 cells after 72 hrs by MTT assay; type: functional, cell-based; conditions: HL-60, 72 h
[9] = target: T1, DNA topoisomerase 1 (Homo sapiens) (UniProt P11387); assay: Inhibition of topoisomerase 1 (unknown origin) assessed as decrease in PBR322 DNA relaxation at 5 to 40 uM after 30 mins by ethidium bromide staining-based agarose gel electrophoresis
T1 sequence (whole entry): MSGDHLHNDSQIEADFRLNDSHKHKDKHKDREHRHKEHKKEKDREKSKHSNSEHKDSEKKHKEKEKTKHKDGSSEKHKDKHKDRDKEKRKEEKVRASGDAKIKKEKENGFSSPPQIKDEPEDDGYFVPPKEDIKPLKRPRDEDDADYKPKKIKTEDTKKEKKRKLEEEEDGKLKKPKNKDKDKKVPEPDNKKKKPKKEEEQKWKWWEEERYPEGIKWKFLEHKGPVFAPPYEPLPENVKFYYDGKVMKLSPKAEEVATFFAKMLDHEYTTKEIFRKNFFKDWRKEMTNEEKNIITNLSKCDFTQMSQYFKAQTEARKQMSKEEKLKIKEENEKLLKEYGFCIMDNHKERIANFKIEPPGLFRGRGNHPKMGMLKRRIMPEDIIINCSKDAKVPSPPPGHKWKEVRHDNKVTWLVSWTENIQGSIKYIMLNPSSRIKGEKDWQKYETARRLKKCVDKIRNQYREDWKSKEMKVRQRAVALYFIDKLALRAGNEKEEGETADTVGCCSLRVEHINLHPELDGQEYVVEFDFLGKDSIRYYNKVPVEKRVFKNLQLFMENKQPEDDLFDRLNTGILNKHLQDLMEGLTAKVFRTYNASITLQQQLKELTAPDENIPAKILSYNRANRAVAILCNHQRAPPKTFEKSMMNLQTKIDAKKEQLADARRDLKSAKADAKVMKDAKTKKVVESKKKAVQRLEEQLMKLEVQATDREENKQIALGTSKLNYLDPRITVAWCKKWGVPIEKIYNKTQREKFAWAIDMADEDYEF
Procedure, shortened: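 Supercoiled pBR322 plasmid DNA served as substrate. Samples were resolved on 1% agarose gels and stained with ethidium bromide. Supercoiled and relaxed DNA bands were marked on the gel.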

Q: For `COC(=O)[C@@]12Oc3ccc(-c4ccc5c(c4O)C(=O)C[C@@](C(=O)OC)([C@@H]4OC(=O)C[C@@H]4C)O5)c(O)c3C(=O)C1=C(O)C[C@H](C)[C@H]2O`, which IC50 [1] is on record?
A: > 50 µM

Q: And the IC50 [2]?
A: 13.9 µM

Q: What about the IC50 [3] of the same compound?
A: 9.8 µM

Q: And the IC50 [4]?
A: 9.1 µM

Q: What about the IC50 [5] of the same compound?
A: 12.7 µM

Q: What about the IC50 [6] of the same compound?
A: 6.1 µM

Q: And the Stability [7]?
A: Unstable

Q: What about the IC50 [8] of the same compound?
A: 3.1 µM

Q: With `COC(=O)[C@@]12Oc3ccc(-c4ccc(O)c5c4O[C@](C(=O)OC)([C@@H]4OC(=O)C[C@@H]4C)CC5=O)c(O)c3C(=O)C1=C(O)C[C@H](C)[C@H]2O` as the compound, how does the IC50 [1] read?
A: 25.6 µM

Q: And the IC50 [2]?
A: > 50 µM

Q: What about the IC50 [4] of the same compound?
A: 18.2 µM

Q: And the IC50 [5]?
A: > 50 µM

Q: What about the IC50 [6] of the same compound?
A: > 50 µM

Q: What about the Stability [7] of the same compound?
A: Unstable

Q: And the IC50 [8]?
A: 7.8 µM

Q: For `COC(=O)[C@@]12Oc3c(-c4ccc5c(c4O)C(=O)C[C@@](C(=O)OC)([C@@H]4OC(=O)C[C@@H]4C)O5)ccc(O)c3C(=O)C1=C(O)C[C@H](C)[C@H]2O`, which IC50 [1] is on record?
A: 11.2 µM

Q: What about the IC50 [2] of the same compound?
A: 10.1 µM

Q: And the IC50 [3]?
A: > 50 µM

Q: And the IC50 [4]?
A: 7.1 µM

Q: And the IC50 [5]?
A: > 50 µM

Q: What about the Stability [7] of the same compound?
A: Unstable

Q: And the IC50 [8]?
A: 2.6 µM

Q: With `COc1cccc2c1C(=O)c1c(O)c3c(c(O)c1C2=O)C[C@@](O)(C(=O)CO)C[C@@H]3O[C@H]1C[C@H](N)[C@H](O)[C@H](C)O1` [DOXORUBICIN HYDROCHLORIDE] as the compound, how does the IC50 [1] read?
A: 0.8 µM

Q: And the IC50 [3]?
A: 0.2 µM

Q: What about the IC50 [6] of the same compound?
A: 0.2 µM

Q: What does the source list for `COC(=O)C[C@H](C)[C@@H](O)[C@]1(C(=O)OC)CC(=O)c2c(ccc(-c3ccc(O)c4c3O[C@]3(C(=O)OC)C(=C(O)C[C@H](C)[C@H]3O)C4=O)c2O)O1`?
A: IC50 [1]: 2.7 µM; IC50 [2]: 2 µM; IC50 [3]: 2.2 µM; IC50 [4]: 11.1 µM; inhibition [9]: Active; Stability [7]: Unstable; IC50 [8]: 1.6 µM

Q: Which results are given for `COC(=O)[C@@]12Oc3c(-c4ccc(O)c5c4O[C@](C(=O)OC)([C@@H]4OC(=O)C[C@@H]4C)CC5=O)ccc(O)c3C(=O)C1=C(O)C[C@H](C)[C@H]2O`?
A: IC50 [1]: > 50 µM; IC50 [2]: > 50 µM; IC50 [3]: 21.6 µM; IC50 [5]: > 50 µM; Stability [7]: Unstable; IC50 [8]: 9.9 µM

Q: Which IC50 [2] does the source give for `COC(=O)C[C@H](C)[C@@H](O)[C@]1(C(=O)OC)CC(=O)c2c(ccc(-c3ccc4c(c3O)C(=O)C3=C(O)C[C@H](C)[C@@H](O)[C@]3(C(=O)OC)O4)c2O)O1` here?
A: 20.8 µM

Q: And the IC50 [4]?
A: 6.7 µM

Q: And the IC50 [5]?
A: 10.6 µM

Q: And the IC50 [6]?
A: 0.7 µM

Q: What about the Stability [7] of the same compound?
A: Unstable

Q: And the IC50 [8]?
A: 2.7 µM

Q: What does the source list for `COC(=O)[C@@]12Oc3ccc(-c4ccc5c(c4O)C(=O)C4=C(O)C[C@H](C)[C@@H](O)[C@]4(C(=O)OC)O5)c(O)c3C(=O)C1=C(O)C[C@H](C)[C@H]2O`?
A: IC50 [2]: 1.5 µM; IC50 [3]: 1.5 µM; IC50 [4]: 2 µM; IC50 [5]: 2.1 µM; IC50 [6]: 0.9 µM; IC50 [8]: 1 µM
